Casp6 inh = inhibitors of human caspase-6; inhibition, % at 12.5 µM; hit rate 0.53% among 350,000; AID 686996; purified caspase-6, Z-VEID-R110 cleavage fluorescence;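 active means mean inhibition across replicates at least about 35%, with every replicate also reaching that limit, limit read from the data; inconclusive means only one of the two criteria met; inactive means neither criterion met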
Target sequence (P55212 24-179 limits assumed): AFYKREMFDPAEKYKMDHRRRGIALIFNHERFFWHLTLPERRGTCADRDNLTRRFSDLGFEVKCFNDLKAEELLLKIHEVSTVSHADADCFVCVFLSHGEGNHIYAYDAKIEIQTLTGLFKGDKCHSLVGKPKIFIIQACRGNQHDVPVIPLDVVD
Target sequence (P55212 194-293 limits assumed): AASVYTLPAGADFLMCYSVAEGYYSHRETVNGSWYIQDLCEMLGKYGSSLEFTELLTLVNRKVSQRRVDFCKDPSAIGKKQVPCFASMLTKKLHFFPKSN
S100A4 inh HTS = inhibitors of human S100A4 binding to myosin IIA peptide; S100A4/TAMRA-MyoIIA peptide fluorescence polarization; inhibition, % at 10.7 µM; hit rate 0.14% among 360,000; AID 652163;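 active means mean inhibition of at least 70% across replicates, with every replicate also reaching that level; inconclusive means mean inhibition reaches 70% but some replicates fall short; inactive means mean inhibition below 70%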
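Test system – S100A4 monomer (human) · Compound – single-point compound testing · Schedule – 5 min incubation before reading · Probe or stimulus – TAMRA-labelled myosin IIA heavy-chain peptide probe, 5 nM · Benchmarks – neutral control DMSO, positive control TFP · Medium – Calcium-containing HEPES buffer, pH 7.2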
RAD54 branch = RAD54 (human) branch migration inhibition | inhibition, % at 10.4 µM | Q92698 | AID 602329 | hit rate 0.14% among 360,000 | RAD54 Holliday junction branch migration, FAM/BHQ fluorescence;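 active means mean normalized replicate activity at least 40 and at least half of replicates scoring 40 or more; inconclusive means only one of the two criteria met; inactive means mean below 40 and under half of replicates reaching 40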;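 further: inhibitors cause a drop in the FAM fluorescence signal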
Xi reactivation = X-chromosome reactivation activator. activation, % at 7.58 µM. XiGFP mouse fibroblasts, % GFP-positive cells imaging, 3 d; cells co-treated with 5-aza-dC sensitizer; scaled so ellipticine positive control = 100%. AID 743238. hit rate 0.055% among 360,000;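 active means mean normalized replicate activation at least 10% and every replicate at or above 10%; inconclusive means only one of the two criteria met; inactive means mean below 10% and not all replicates reach 10%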
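System: XiGFP fibroblasts, SV40-immortalized. Medium: DMEM plus 5-aza-dC sensitizer. Doses: single point. Timing: 3 d treatment, 15 min room-temperature fixation. Control set: ellipticine 6 µM.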
AF4-AF9 inh = inhibitors of human MLL-AF4/AF9 interaction; P42568; AlphaScreen, biotin-AF4 peptide binding to FLAG-AF9; AID 651704; hit rate 0.47% among 350,000; inhibition, % at 10 µM;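 active means every replicate reaching a set inhibition limit, whatever the replicate mean, cut at about 25% in these data; inconclusive means mean inhibition reaches that limit but some replicates miss it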
RAD52 anneal inh = RAD52 (human) annealing inhibition. hit rate 0.46% among 360,000. inhibition, % at 18.7 µM. recombinant RAD52 DNA annealing, FRET fluorescence. P43351;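 active means every replicate showing at least 50% inhibition; inconclusive means mean inhibition at least 50% but not in every replicate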
Target sequence (P43351 whole entry, looked up): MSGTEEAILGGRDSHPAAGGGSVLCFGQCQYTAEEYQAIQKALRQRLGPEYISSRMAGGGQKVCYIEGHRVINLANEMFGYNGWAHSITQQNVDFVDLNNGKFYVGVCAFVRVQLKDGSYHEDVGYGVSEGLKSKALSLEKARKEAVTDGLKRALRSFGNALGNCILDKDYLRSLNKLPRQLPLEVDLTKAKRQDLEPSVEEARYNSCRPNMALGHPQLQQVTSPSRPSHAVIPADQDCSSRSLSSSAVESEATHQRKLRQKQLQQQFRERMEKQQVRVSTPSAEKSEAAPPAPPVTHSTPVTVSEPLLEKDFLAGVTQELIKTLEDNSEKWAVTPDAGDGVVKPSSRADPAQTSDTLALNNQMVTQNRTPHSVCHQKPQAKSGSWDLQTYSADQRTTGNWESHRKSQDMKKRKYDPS
Each line names hits and unclear results; the compound was inactive in the other large screens. Rows were chosen to be rich in hits. Some 1.3% of all compounds tested hit in one or more screens of this group.

COC(=O)CCCC1=CC2=CC(=O)C(C)(OC(=O)c3cccs3)C(=O)C2=CN1Cc1ccco1 (stereo not given)	Casp6 inh 46.7
CCCCCCCCCCCCCCCCn1cc[n+](C)c1	RAD52 anneal inh 83 (no result: RAD54 branch)
Cc1ccc2[nH]c(C)c(/C=C/c3cc[n+](C)cc3)c2c1	Xi reactivation 45.3
CCN(C(=O)COC(=O)/C=C/c1ccco1)C1CCCCC1	Casp6 inh 57
C[C@H](CO)N1C[C@H](C)[C@@H](CN(C)Cc2ccc3c(c2)OCO3)Oc2ccc(NC(=O)Nc3ccccc3)cc2C1=O	none
O=C(Cn1c(=O)oc2cc(S(=O)(=O)N3CCCC3)ccc21)N1CCCC1	AF4-AF9 inh 27.7
COc1ccccc1C(=O)NC(=O)CSc1nnc2ccccn12	none
CN(C)S(=O)(=O)N1C(=O)c2ccccc2C1=O	none
C[C@H](CO)N1C[C@H](C)[C@H](CN(C)Cc2ccc(Cl)c(Cl)c2)Oc2ccc(N(C)C)cc2C1=O	AF4-AF9 inh 31.9
CCC(=O)N1CC(=O)N2[C@H](CO)[C@@H](c3ccc(-c4ccccc4F)cc3)[C@@H]2C1	none (no result: Casp6 inh, RAD54 branch, AF4-AF9 inh)
CCCCCCCC/C=C\CCCCCCCC(=O)O	none (no result: RAD54 branch)
C[C@H](CO)N1C[C@H](C)[C@H](CN(C)S(C)(=O)=O)Oc2ccc(NS(=O)(=O)c3ccccc3)cc2CC1=O	none
CN1CCN(c2ccc(CNC(=O)C3Cc4c(-c5ccc6c(c5)OCO6)ccnc4O3)cc2)CC1 (stereo not given)	Casp6 inh 80
CN(C)C(=O)C[C@H]1C[C@@H]2c3cc(NC(=O)CC4CC4)ccc3O[C@@H]2[C@H](CO)O1	none
O=S(=O)(Nc1ccccc1)c1ccc2c(c1)CCO2	AF4-AF9 inh 48
Nc1ccc2c3c(cccc13)-c1ccccc1-2	Xi reactivation 116.6
CCSc1nnc(NC(=O)CSc2sc3c(O)cc(=O)[nH]c3c2C#N)s1	Casp6 inh 44.1
COc1cc(OC)c2c(-c3ccccc3)cc(=O)oc2c1C(CCN1CCCC(C)C1)c1ccc2c(c1)OCO2 (stereo not given)	AF4-AF9 inh 32
CN(C)CCCN1c2ccccc2CCc2ccccc21	none
COC(=O)C[C@@H]1CC[C@@H](NS(=O)(=O)c2ccc(OC)cc2)[C@H](CO)O1	none
COc1ccc2c3c([nH]c2c1)[C@@H](CO)N(C(=O)Nc1ccccc1F)CC31CN(C(=O)C2CC2)C1	none (no result: Casp6 inh, S100A4 inh HTS, RAD54 branch, AF4-AF9 inh, RAD52 anneal inh)
C/C(=N\NC(=O)c1cc(O)cc(O)c1)c1ccc(NC(=O)Cc2ccccc2)cc1	Casp6 inh 71
COCC#Cc1cnc2c(c1)C(=O)N([C@@H](C)CO)C[C@H](C)[C@@H](CN(C)C(=O)C1CCC1)O2	none
O=C(C1CCC(CNc2c(N3CCCCC3)c(=O)c2=O)CC1)N1CCCCC1 (stereo not given)	none
Cc1noc(C)c1NC(=O)Nc1ccc2c(c1)C(=O)N([C@H](C)CO)C[C@H](C)[C@H](CN(C)C(=O)Nc1ccc3c(c1)OCO3)OCCCC[C@H](C)O2	none
O=C(Nc1ccccc1)c1nc[nH]c1C(=O)Nc1ccccc1F	Casp6 inh 48.5
COc1ccc(S(=O)(=O)Nc2ccc3c(c2)C(=O)N([C@H](C)CO)C[C@H](C)[C@@H](CN(C)CC2CC2)OCCCC[C@@H](C)O3)cc1	none
CC1=NN(c2ccccc2)C(=O)/C1=C/c1ccc(-c2ccc(C)c(C(=O)O)c2)o1	none (no result: RAD54 branch)
COC(=O)CSc1ccc2nnc(-c3ccc(OC)c(OC)c3)n2n1	AF4-AF9 inh 32.5
COCCN(C(=O)c1cc(-c2ccco2)nc2ccccc12)c1c(N)n(Cc2ccccc2)c(=O)[nH]c1=O	Casp6 inh 60
Cc1ccccc1NC(=O)CN1C(=O)S/C(=C\c2ccc(-c3cc(C(=O)O)ccc3C)o2)C1=O	Xi reactivation 40 (no result: RAD54 branch)
COc1ccc(C(=O)Nc2ccc3c(c2)OC[C@@H](C)NC[C@@H](C)[C@H](OC)CN(C)C3=O)cc1	none
C[C@H](O)C#Cc1ccc2c(c1)O[C@H](CN(C)CC1CC1)[C@H](C)CN([C@H](C)CO)S2(=O)=O	none (no result: Casp6 inh, S100A4 inh HTS, RAD54 branch, AF4-AF9 inh, RAD52 anneal inh)
CCCCN(C(=O)COC(=O)c1ccc(C)s1)c1c(N)n(CCC)c(=O)[nH]c1=O	none (no result: RAD54 branch)
CNC[C@@H]1Oc2c(cccc2N(C)C)C(=O)N(C)C[C@H]1C	none (no result: Casp6 inh, S100A4 inh HTS, RAD54 branch, AF4-AF9 inh, RAD52 anneal inh)
COc1ccccc1-c1ccc(C2[C@H]3CNC[C@@H]2N3Cc2cc(-c3ccccc3)on2)cc1 (stereo not given in full)	RAD52 anneal inh 54.4 (no result: RAD54 branch)
C[C@H]1CN([C@@H](C)CO)C(=O)Cc2cc(NS(=O)(=O)c3ccccc3)ccc2O[C@@H]1CN(C)Cc1ccc(Oc2ccccc2)cc1	none
C[C@H](O)C#Cc1ccc2c(c1)O[C@H](CN(C)C(=O)Cc1ccccn1)[C@@H](C)CN([C@H](C)CO)S2(=O)=O	none
O=C(O)c1cccc(-n2cccc2/C=C2/NC(=O)N(c3ccc(Cl)cc3)C2=O)c1	Casp6 inh 84 (no result: RAD54 branch)
CCC(=O)/C=C1/Sc2ccccc2N1CC	none (no result: Casp6 inh, S100A4 inh HTS, Xi reactivation, AF4-AF9 inh, RAD52 anneal inh)
O=C(O)C1=C[C@@H](c2ccc3c(c2)Cc2ccccc2-3)C[C@@H](OCCCCO)O1	none (no result: Xi reactivation)
COc1cc2cc(-c3ccc(O)cc3O)nc(C)c2cc1OC	none
CC1(C)OC(=O)C(=Cc2ccc(-c3ccc(Cl)c(C(=O)O)c3)o2)C(=O)O1	Casp6 inh 58 (no result: RAD54 branch)
C[C@H]1CN([C@@H](C)CO)C(=O)c2c(c3ccccc3n2C)-c2ccccc2CO[C@H]1CN(C)C(=O)CCN(C)C	RAD52 anneal inh 51
COc1cccc(N2[C@@H](CC(=O)O)c3ccc(/C=C/C(=O)O)cc3S2(=O)=O)c1	Casp6 inh 62
Cc1cc(NC(=O)CSc2sc3c(O)cc(=O)[nH]c3c2C#N)ccc1Br	none (no result: RAD54 branch)
CN1c2ccccc2Sc2cc(N)ccc21	Casp6 inh 54.5
CCC(=O)N1C[C@@H](C)[C@@H](OC)CN(C)C(=O)c2ccc(NC(=O)c3cc(C)on3)cc2OC[C@@H]1C	none (no result: Casp6 inh, S100A4 inh HTS, AF4-AF9 inh, RAD52 anneal inh)
COc1cc(C(CCN2CCCC(C)C2)c2c(OC)cc(OC)c3c2OC(=O)CC3c2ccc(N(C)C)cc2)cc(OC)c1OC (stereo not given)	none (no result: Casp6 inh, S100A4 inh HTS, Xi reactivation, AF4-AF9 inh, RAD52 anneal inh)
C[C@@H]1CN([C@@H](C)CO)C(=O)c2cc(N(C)C)ccc2O[C@H]1CN(C)Cc1ccc(Cl)c(Cl)c1	none

Screening results: PubChem BioAssay, Broad Institute
